High-throughput results as filed in PubChem BioAssay.
The list is not random: actives were taken first. Their share in the collection is about 3.7%.
Mdm2-MdmX inh = inhibitors of human Mdm2-MdmX association, primary screen, cell-based, luminescence, split luciferase, SaOS-2, uHTS | Protein Mdm4 (Homo sapiens) + E3 ubiquitin-protein ligase Mdm2 (Homo sapiens), … | SaOS-2 split-luciferase Mdm2/MdmX complementation | inhibition, % at 8 µM | 3% of 330,000 active | AID 485346, 2010;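 active = inhibition of at least 50% at 8 µM in the primary screen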
Beta2AR agonist = beta2AR agonists driving receptor internalization, primary screen, cell-based, FAP fluorogen, flow cytometry; 0.43% of 340,000 active; Am2.2-beta2AR cells; AID 504454, 2011; response, % (concentration not given with the values);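 active = response above a set limit, near 3 SD of response in nonfluorescent compounds, cut at about 42% in these data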
Dynein transport = inhibitors of GR-EGFP nuclear translocation, primary screen, dynein cargo transport inhibitor project, imaging, high-content, 3617.4 mouse cells; 0.47% of 220,000 active; test concentration mostly 20 µM; stimulated with dexamethasone, 1 µM; active compounds read low; AID 1381, 2008; z-score, hits read low;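 active = plate z-score of nuclear minus cytoplasmic receptor signal below a set negative limit, without overly bright fluorescence or cell loss, cut at about -3.5 in these data, passing the limit was not always enough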;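 also: z-score of nuclear minus cytoplasmic ring GR-EGFP intensity difference per well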
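Medium: Induction medium lacking tetracycline, stripped serum | Probe or stimulus: 1.0 µM final dexamethasone stimulus | Schedule: 48 h induction, then 1 h compound, then 30 min agonist, 37 °C | Signal: Automated 10x imaging of fixed Hoechst-stained cells | Evaluation: Per-cell GR-EGFP intensity, nucleus versus surrounding cytoplasmic ring, well-averaged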
UPR XBP1 act = activators of adaptive XBP1 UPR arm, primary screen, cell-based, CHO-XBP1 luciferase reporter, luminescence, uHTS; 0.33% of 330,000 active; activation, % at 20 µM; IRE1-XBP1 UPR activation; percent of tunicamycin response, DMSO as zero;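 active = versus positive control, 20 µM dose yields 30% or more activation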;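 also: 100% = tunicamycin at 10 µg/mL and 0% = DMSO only wells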
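assay system = CHO-XBP1 luciferase reporter cells | amount = 1000 cells/well | buffer or medium = F12 plus 10% FBS | compound dosing = single point, 20 µM final compound, 1% DMSO | incubation = 16-18 h cell attachment at 37 °C, then 6 h compound exposure | detection = Steady-Glo luminescence read | controls = tunicamycin 10 µg/mL and vehicle-only wells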
MDM2 E3 inh = MDM2-luciferase reporter signal enhancers, primary screen, MDM2 E3 ligase inhibitor project, cell-based, luminescence, 1536-well | E3 ubiquitin-protein ligase Mdm2 (Homo sapiens), Q00987 | cell-based MDM2 ubiquitination luciferase reporter, 2 h; 0 = plate control, 100 = twice control, blank-subtracted | signal enhancement, % at 5 µM | 0.11% of 210,000 active | AID 1230, 2008;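 active = signal enhancement of 30% or more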;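 also: luminescence tracks abundance of the self-degrading MDM2-luciferase fusion protein; higher signal means inhibition of MDM2 E3 ligase activity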
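test system = mammalian cells stably expressing self-ubiquitinating, self-degrading MDM2 E3–luciferase fusion | quantity = 2000 cells/well | incubation = cell settling 4 h, compound treatment 2 h, both 37 °C | signal = luminescence with SteadyLite reagent, 15 min at room temperature | evaluation = % enhancement relative to plate controls after blank subtraction | benchmarks = plate controls and plate blanks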
CHOP UPR activ = activators of apoptotic CHOP UPR arm, primary screen, cell-based, CHO-CHOP luciferase reporter, luminescence, uHTS; 0.34% of 330,000 active; AID 449763, 2010; UPR activation; percent of tunicamycin response over DMSO baseline; activation, % at 10 µM;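 active = at 10 µM dose, activation of 40% or more, normalized to positive control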;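 also: 100% = tunicamycin at 10 µg/mL and 0% = DMSO alone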
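Assay system: CHO-CHOP cells, stable luciferase reporter of PERK-eIF2a-CHOP signalling / Buffer or medium: F12 plus 10% serum / Compound dosing: one dose, 10 µM in 0.5% DMSO / Times: 6 h compound treatment, 37 °C / Technique: luciferase luminescence / Read-out: % reporter activation, DMSO baseline versus tunicamycin full activation / Benchmarks: tunicamycin and DMSO controls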
Mdm2 MdmX conf = Mdm2-MdmX complex disruptors, retested hits, confirmation, luminescence, single concentration. shares compounds with Mdm2-MdmX inh. Mdm2-MdmX binding, luminescent assay. inhibition, % at 8 µM. 55% of 10,000 active; in the data active = inhibition above about 40%
FLuc counter = full-length luciferase signal inhibition, confirmation, counter-screen for Mdm2/MdmX interaction inhibitor project, cell-based, single concentration, SaOS-2; shares compounds with Mdm2-MdmX inh; SaOS-2 full-length luciferase counterscreen, luminescence; inhibition, % at 8 µM; 77% of 6,200 active;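 active = mean inhibition at 8 µM reaching about 37%, which flags the compound as non-specific, limit read from the data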;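 also: p53-null SaOS-2 cells with luciferase driven by a doxycycline-inducible promoter; compound on cells about two nights before reading with doxycycline added after day one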
* = called active by the depositor.

What do the screens show for `Cc1cccc(Cn2nc(C(C)(C)C)cc2C(=O)Nc2ccc(F)cc2)c1`?
Mdm2-MdmX inh: 86.7*; Beta2AR agonist: 36.0; Dynein transport: 2.72; UPR XBP1 act: -0.5; MDM2 E3 inh: -11.2; CHOP UPR activ: 0.0; Mdm2 MdmX conf: 81.5*; FLuc counter: 31.2

How did Cc1ccc(C(=O)Nc2ccccc2C(=O)Nc2ccccn2)cc1Cl do in these assays?
Mdm2-MdmX inh: 7.0; Beta2AR agonist: -1.7; UPR XBP1 act: 1.1; CHOP UPR activ: 2.1

Results for Cc1nn(-c2ccccc2)c2c1c(C)c(CCC(=O)N1CCOCC1)c(=O)n2C ?
Mdm2-MdmX inh: 4.0; Beta2AR agonist: 6.2; UPR XBP1 act: -5.5; CHOP UPR activ: 1.8

Results for CC[n+]1ccccc1/C=C/Nc1ccccc1 ?
Mdm2-MdmX inh: -9.8; Beta2AR agonist: -8.4; Dynein transport: -1.16; UPR XBP1 act: -1.9; MDM2 E3 inh: -4.4; CHOP UPR activ: -2.3

How did Cc1cccc(C(=O)NC2CCN(C(=O)NCc3ccccc3)CC2)c1 do in these assays?
Mdm2-MdmX inh: -8.3; Beta2AR agonist: 16.5; UPR XBP1 act: -2.1; CHOP UPR activ: 2.8

How did Cc1oc(-c2cccc(Cl)c2)nc1CN1CCC(C(=O)NCCCN2CC(C)CC(C)C2)CC1 (stereo unspecified) do in these assays?
Mdm2-MdmX inh: 99.7*; Beta2AR agonist: 6.1; UPR XBP1 act: 7.4; CHOP UPR activ: 10.1; Mdm2 MdmX conf: 98.4*; FLuc counter: 52.7*

What do the screens show for `CC(C)n1c(=O)[nH][nH]c1=S`?
Mdm2-MdmX inh: -7.3; Beta2AR agonist: -8.3; Dynein transport: 0.613; UPR XBP1 act: -0.8; MDM2 E3 inh: -12.6; CHOP UPR activ: 1.9

How did COc1cc(CNCCc2ccccc2)cc(Br)c1OCC(=O)Nc1ccccc1C do in these assays?
Mdm2-MdmX inh: 74.1*; Beta2AR agonist: 25.0; Dynein transport: 0.502; UPR XBP1 act: 2.6; MDM2 E3 inh: -11.5; CHOP UPR activ: -1.5; Mdm2 MdmX conf: 37.7; FLuc counter: 72.2*

What do the screens show for `O=[N+]([O-])c1ccc(S(=O)(=O)CC(CN2CCOCC2)N2CCOCC2)cc1` (stereo unspecified)?
Mdm2-MdmX inh: 27.8; Beta2AR agonist: -8.9; Dynein transport: -0.281; UPR XBP1 act: 0.7; MDM2 E3 inh: -21.2; CHOP UPR activ: 2.4

What do the screens show for `Cc1ccc(-n2c(-c3ccccc3)cc(/C=N/NC(=O)CC#N)c2-c2ccccc2)cc1`?
Mdm2-MdmX inh: 54.7*; Dynein transport: 0.406; UPR XBP1 act: 2.5; MDM2 E3 inh: -4.5; CHOP UPR activ: 6.9; Mdm2 MdmX conf: 19.6

Results for CC(Sc1ccc(S(=O)(=O)N2CCN(C)CC2)cn1)C(=O)Nc1cccc(Cl)c1Cl (stereo unspecified) ?
Beta2AR agonist: -4.0

Results for Cc1ccc(C(=O)O/N=C(\N)c2ccccn2)cc1C ?
Mdm2-MdmX inh: 81.7*; Beta2AR agonist: -22.0; UPR XBP1 act: -11.5; CHOP UPR activ: -11.8; Mdm2 MdmX conf: 70.0*; FLuc counter: 63.9*

Results for CN(C)CCCN(C(=O)c1ccc2c(c1)CCCC2)c1nc2ccc(F)cc2s1 ?
Mdm2-MdmX inh: 37.6; Beta2AR agonist: 12.1; Dynein transport: -0.193; UPR XBP1 act: 1.5; MDM2 E3 inh: -11.0; CHOP UPR activ: 3.4
